Laboratory results reported in ChEMBL document CHEMBL1148712, “Design, synthesis, and SAR study of a series of N-alkyl-N'-[2-(aryloxy)-5-nitrobenzenesulfonyl]ureas and -cyanoguanidine as selective antagonists of the TPalpha and TPbeta isoforms of the human thromboxane A2 receptor” (J Med Chem, 2007).
The source made the active and inactive calls. The rule behind the calls is not given here.

Assays:
[1] = biological target: T1, Thromboxane A2 receptor (Homo sapiens) (UniProt P21731); experiment: Ratio of IC50 for thromboxane A2 receptor isoform alpha to IC50 for thromboxane A2 receptor isoform beta; type: functional
T1 sequence (whole entry): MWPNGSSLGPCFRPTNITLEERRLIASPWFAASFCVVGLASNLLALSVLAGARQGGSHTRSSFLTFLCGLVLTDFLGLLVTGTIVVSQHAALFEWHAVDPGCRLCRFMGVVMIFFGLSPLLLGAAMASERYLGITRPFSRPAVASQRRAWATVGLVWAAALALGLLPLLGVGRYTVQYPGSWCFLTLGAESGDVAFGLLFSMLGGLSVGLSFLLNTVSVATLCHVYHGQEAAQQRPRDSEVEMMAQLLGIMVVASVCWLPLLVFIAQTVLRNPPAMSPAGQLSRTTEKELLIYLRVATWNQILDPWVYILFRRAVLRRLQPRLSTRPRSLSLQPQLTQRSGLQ
How it was run: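 Selectivity index calculated as IC50 for TPα divided by IC50 for TPβ. Both IC50s come from U46619 (1 µM)-induced Fluo-4 [Ca2+]i assays in HEK293 cells stably overexpressing the respective isoform.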

Thromboxane A2 receptor [2] = biological target: T2, Thromboxane A2 receptor (Homo sapiens, UniProt P21731); experiment: Antagonist activity at human thromboxane A2 receptor isoform beta expressed in HEK293 cells assessed as inhibition of U46619-induced calcium mobilization; type: functional, cell-based
T2 sequence (P21731 whole entry): T1 sequence (whole entry)
How it was run: (§1)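 HA-tagged receptor stably overexpressed in HEK293 cells grown in DMEM with 10% FBS. Trypsinized cells washed in Krebs-HEPES pH 7.4, loaded 1 h with Fluo-4/AM (5 µg/mL), rinsed, 150 000 cells/well. Compound (10^-8 to 10^-5 M final) for 10 min before U46619 (1 µM final). Emission at 538; Triton/EGTA calibration, Kd 385 nM. IC50 by nonlinear regression, ≥3 curves.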

Thromboxane A2 receptor [3] = biological target: T2, Thromboxane A2 receptor; experiment: Antagonist activity at human thromboxane A2 receptor isoform alpha expressed in HEK293 cells assessed as inhibition of U46619-induced calcium mobilization; type: functional, cell-based; how it was run: as §1
[4] = biological target: T1, Thromboxane A2 receptor (Homo sapiens); experiment: Antagonist activity at human thromboxane A2 receptor isoform beta expressed in HEK293 cells assessed as inhibition of U46619-induced calcium mobilization at 0.1 uM; type: functional, cell-based
How it was run: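 HEK293 cells stably overexpressing HA-tagged TPβ, loaded 1 h with Fluo-4/AM (5 µg/mL) in Krebs-HEPES pH 7.4. Compound at 0.1 µM for 10 min, then U46619 (1 µM final). Fluorescence calibrated to [Ca2+]i with Triton X-100 and EGTA; response taken against the rise with U46619 alone.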

Platelet = experiment: Inhibition of U46619-induced human platelet aggregation; type: functional, cell-based
How it was run: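 Turbidimetric Born method on PRP from 10 healthy donors aged 20-30, medication-free for 14 days. Platelets adjusted to 3 × 10⁸ cells/mL with PPP, stirred at 1000 rpm. Compound (10^-9 to 10^-5 M) preincubated 3 min at 37 °C, then U46619 (1 µM final). Maximum light transmission read 6 min after inducer; IC50 by nonlinear regression from ≥3 curves.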

Row | Compound | Ratio IC50 [1] | IC50 (Thromboxane A2 receptor [2]) [nM] | IC50 (Thromboxane A2 receptor [3]) [nM] | Activity [4] | IC50 (Platelet) [nM]
1 | Cc1ccc(Nc2ccc([N+](=O)[O-])cc2S(=O)(=O)NC(=O)NC(C)(C)C)cc1 | 6.01 |  |  |  | 
2 | Cc1cccc(Oc2ccc([N+](=O)[O-])cc2S(=O)(=O)NC(=O)NC(C)C)c1 | 12.9 | 205 | 2640 |  | 
3 | CCCCCNC(=O)NS(=O)(=O)c1cc([N+](=O)[O-])ccc1Oc1cccc(I)c1 | 5.1 | 885 | 4520 |  | 
4 | CCCCCNC(=O)NS(=O)(=O)c1cc([N+](=O)[O-])ccc1Oc1ccc(Br)cc1 | 8.4 | 120 | 1010 |  | 
5 | CCCCCNC(=O)NS(=O)(=O)c1cc([N+](=O)[O-])ccc1Oc1ccccc1C | 9 | 181 | 1630 |  | 
6 | CC(C)(C)NC(=O)NS(=O)(=O)c1cc([N+](=O)[O-])ccc1Oc1ccccc1Cl | 11.8 | 205 | 2420 |  | 
7 | Cc1ccc(Oc2ccc([N+](=O)[O-])cc2S(=O)(=O)N/C(=N\C#N)NC(C)(C)C)cc1 | 3.6 |  |  |  | 
8 | CC(C)(C)NC(=O)NS(=O)(=O)c1cc([N+](=O)[O-])ccc1Oc1cccc(Cl)c1 | 9.6 | 73 | 698 |  | 
9 | Cc1ccccc1Oc1ccc([N+](=O)[O-])cc1S(=O)(=O)NC(=O)NC(C)C | 17.5 | 501 | 8750 |  | 
10 | COc1ccc(Oc2ccc([N+](=O)[O-])cc2S(=O)(=O)NC(=O)NC(C)(C)C)cc1 | 12.7 | 152 | 1940 |  | 
11 | CCCOc1ccc(Oc2ccc([N+](=O)[O-])cc2S(=O)(=O)NC(=O)NC(C)(C)C)cc1 | 12.3 | 875 | 10800 |  | 
12 | CC(C)(C)NC(=O)NS(=O)(=O)c1cc([N+](=O)[O-])ccc1Oc1ccc(Cl)cc1 | 7.6 | 400 | 3050 |  | 
13 | CCCCCNC(=O)NS(=O)(=O)c1cc([N+](=O)[O-])ccc1Oc1cccc(Br)c1 | 14.2 | 413 | 5860 |  | 
14 | CCCCCNC(=O)NS(=O)(=O)c1cc([N+](=O)[O-])ccc1Oc1ccc(OC)cc1 | 6 | 446 | 2670 |  | 
15 | CCCCCNC(=O)NS(=O)(=O)c1cc([N+](=O)[O-])ccc1Oc1cccc(C)c1 | 11.3 | 223 | 2530 |  | 
16 | CCCCCNC(=O)NS(=O)(=O)c1cc([N+](=O)[O-])ccc1Oc1ccccc1Cl | 7.9 | 387 | 3060 |  | 
17 | CC(C)(C)NC(=O)NS(=O)(=O)c1cc([N+](=O)[O-])ccc1Oc1ccccc1Br | 17 | 151 | 2580 |  | 
18 | CC(C)(C)NC(=O)NS(=O)(=O)c1cc([N+](=O)[O-])ccc1Oc1cccc(Br)c1 | 11.6 | 59 | 683 |  | 
19 | CC(C)(C)NC(=O)NS(=O)(=O)c1cc([N+](=O)[O-])ccc1Oc1cccc(I)c1 | 4.9 | 95 | 470 |  | 
20 | CCCCNC(=O)NS(=O)(=O)c1cc([N+](=O)[O-])ccc1Oc1ccccc1C | 16.1 | 42 | 673 |  | 

Row | Compound | Ratio IC50 [1] | IC50 (Thromboxane A2 receptor [2]) [nM] | IC50 (Thromboxane A2 receptor [3]) [nM] | Activity [4] | IC50 (Platelet) [nM]
21 | COc1cccc(Oc2ccc([N+](=O)[O-])cc2S(=O)(=O)NC(=O)NC(C)(C)C)c1 | 19.9 | 99 | 1970 |  | 
22 | CC(C)(C)NC(=O)NS(=O)(=O)c1cc([N+](=O)[O-])ccc1Oc1ccc(I)cc1 | 5.4 | 401 | 2150 |  | 
23 | Cc1ccc(Oc2ccc([N+](=O)[O-])cc2S(=O)(=O)NC(=NC(C)(C)C)NC#N)cc1 |  | 579 | 2080 |  | 
24 | CCCCCNC(=O)NS(=O)(=O)c1cc([N+](=O)[O-])ccc1Oc1ccc(Cl)c(C)c1 | 6.6 | 565 | 3720 |  | 
25 | CCCCCNC(=O)NS(=O)(=O)c1cc([N+](=O)[O-])ccc1Oc1ccc(OCCC)cc1 | 5.6 | 4840 | 27200 |  | 
26 | Cc1ccccc1Oc1ccc([N+](=O)[O-])cc1S(=O)(=O)NC(=O)NC(C)(C)C | 16.1 | 233 | 3760 |  | 
27 | CCCCNC(=O)NS(=O)(=O)c1cc([N+](=O)[O-])ccc1Oc1cccc(C)c1 | 12.3 | 155 | 1910 |  | 
28 | COc1cc(C)ccc1Oc1ccc([N+](=O)[O-])cc1S(=O)(=O)NC(=O)NC(C)(C)C | 10.2 | 52 | 528 |  | 
29 | CC(C)(C)NC(=O)NS(=O)(=O)c1cc([N+](=O)[O-])ccc1Oc1ccc(Br)cc1 | 3.2 | 523 | 1660 |  | 
30 | Cc1ccc(Oc2ccc([N+](=O)[O-])cc2S(=O)(=O)NC(=O)NC(C)C)cc1 | 10.4 | 843 | 8760 |  | 
31 | CCCCCNC(=O)NS(=O)(=O)c1cc([N+](=O)[O-])ccc1Oc1ccccc1Br | 7.4 | 423 | 3130 |  | 
32 | CCCNC(=O)NS(=O)(=O)c1cc([N+](=O)[O-])ccc1Oc1ccc(C)cc1 | 9.4 | 448 | 4220 |  | 
33 | CCCCCNC(=O)NS(=O)(=O)c1cc([N+](=O)[O-])ccc1Oc1ccc(OCC)cc1 | 18.1 | 749 | 13600 |  | 
34 | Cc1cc(Oc2ccc([N+](=O)[O-])cc2S(=O)(=O)NC(=O)NC(C)(C)C)ccc1Cl | 9.6 | 111 | 1060 |  | 
35 | CCOc1ccc(Oc2ccc([N+](=O)[O-])cc2S(=O)(=O)NC(=O)NC(C)(C)C)cc1 | 17.5 | 1100 | 19200 |  | 
36 | Cc1cccc(Oc2ccc([N+](=O)[O-])cc2S(=O)(=O)NC(=O)NC(C)(C)C)c1 |  | 17 | 398 | Active | 513
37 | CCCCCNC(=O)NS(=O)(=O)c1cc([N+](=O)[O-])ccc1Oc1ccc(Cl)cc1 | 8.9 | 98 | 871 |  | 
38 | CCCCCNC(=O)NS(=O)(=O)c1cc([N+](=O)[O-])ccc1Oc1ccc(I)cc1 | 7.2 | 302 | 2190 |  | 
39 | CCCCCNC(=O)NS(=O)(=O)c1cc([N+](=O)[O-])ccc1Oc1cccc(Cl)c1 | 11.9 | 201 | 2390 |  | 
